Inconclusive results are not listed.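 How the source made its calls, unless noted: active means viability at or below 27.92% in each of two runs, the all-compound median minus 4 SD; inconclusive means no clear call, values can overlap the other calls; inactive means the rest.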
How the values were obtained:
[1] = S. cerevisiae growth inhibition in permissive medium (OD615), pilot counter-assay for S. cerevisiae lifespan shortening project, permissive growth control (AID 705;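 active means growth inhibition above 25% in both replicates, a cutoff set 3 SD above the mean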); conditions: OD615, 24 h, at 10 µM, stronger effect = higher value
How it was run: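 System: Engineered DeaD yeast | Buffer or medium: SC raffinose/galactose permissive medium | Incubation: Cells pre-grown 4 h, then 24 h compound exposure, 30 °C humidified | Measured by: Absorbance (optical density) at 615 nm | Read-out: Reduction in yeast growth (OD615)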

[2] = S. cerevisiae growth inhibition in restrictive medium, OD615, pilot screen, restrictive growth control, yeast lifespan reduction project (AID 706;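 active means growth inhibition above a set limit, 3 SD over mean compound inhibition, in both replicates, cut at about 43% in these data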;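 further: modified DeaD lifespan yeast strain shifted to restrictive glucose medium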); conditions: OD615, 48 h, at 10 µM, stronger effect = higher value
How it was run: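 Material: modified S. cerevisiae; Medium: glucose-based CSMM-D restrictive medium; Compound dosing: one concentration, 10 µM final, 0.25% DMSO; Incubation: 48 h compound exposure at 30 °C; Measured by: OD615.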

[3] = doxorubicin toxicity protection in MRP-1 cells – H69AR cells, CellTiter-Glo, duplicate, MRP-1 activator project, pilot screen (AID 807;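 active means viability increase at or above a cutoff of the median across tested compounds plus 3 SD, cut at about 8.5% in these data, passing the limit was not always enough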;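 further: compound pretreatment 18-22 h then 72 h combined with doxorubicin; 0% = doxorubicin alone and 100% = vehicle without doxorubicin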); conditions: H69AR viability with doxorubicin, CellTiter-Glo luminescence; at 10 µM; stronger effect = higher value
[4] = viability of HCT116 without oncogenic beta-catenin – human colon tumor cells, pilot screen (AID 823;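 active means cell viability at or below a set limit in both duplicate runs, the limit being the all-compound median minus 4 SD, cut at about 23% in these data, passing the limit was not always enough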;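 further: 0% = wells killed by 20 µM Hyamine and 100% = untreated DMSO cell wells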); conditions: HCT116 beta-catenin knockout viability, CellTiter-Glo, 60 h; at 10 µM; stronger effect = lower value
[5] = viability of PTEN-null HCT116 cells – cell-based, HCT116 clonal line, CellTiter-Glo, pilot screen (AID 824); conditions: HCT116 PTEN-deleted viability, 60 h, at 10 µM, stronger effect = lower value;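 further: 0% = 20 µM Hyamine control and 100% = vehicle cell control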
[6] = RAM pathway blockade in budding yeast – dse1pr::URA3 reporter, 5-FOA selection, pilot screen (AID 869;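 active means inhibition over a set limit, the all-compound mean plus 3 SD, in both replicate runs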;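 further: 0% = DMSO wells with no growth and 100% = 10 µM 1-NA-PP1 with full growth; RAM network block rescues cells from 5-FOA so hits raise OD615 growth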); conditions: S. cerevisiae dse1pr::URA3 5-FOA growth, OD615, 2 d; at 10 µM; stronger effect = higher value; strain carries analog-sensitive mutant Cbk1 kinase
[7] = RAM signaling pathway blockade in yeast – S. cerevisiae, Pdr1DBD-CYC8 efflux-inhibited sensitized strain, primary screen (AID 1298;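 active means RAM network inhibition above 8.4% in each of two replicates, 3 SD over the compound average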;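 further: 0% = DMSO untreated cells without growth and 100% = 10 µM 1-NA-PP1 full growth; higher means more yeast growth rescued from 5-FOA killing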); conditions: S. cerevisiae cbk1-as DSE1-URA3 strain, 5-FOA growth OD615, 2 d; at 50 µM; stronger effect = higher value

Cc1ccc(C(C)C)c(OCC(=O)N2CCOCC2)c1
inactive: growth inhibition [1] -10.1% | growth inhibition [2] -20.3% | viability increase [3] -0.67% | viability [4] 99.3% | viability [5] 91.4% | inhibition [6] 1.69% | RAM network inhibition [7] 1.97%

O=C1c2oc3ccc(Cl)cc3c(=O)c2C(c2ccco2)N1CCN1CCOCC1 (stereo unspecified)
inactive: growth inhibition [1] -2.05% | growth inhibition [2] -4.56% | viability increase [3] -5.51% | viability [4] 89.6% | viability [5] 90.4% | inhibition [6] 0.415% | RAM network inhibition [7] -1.88%

C#CC(C)(C)NC(=O)CSc1nc2c(c(=O)n(C)c(=O)n2C)n1CCCC
inactive: growth inhibition [1] -15.3% | growth inhibition [2] -13.7% | viability increase [3] 1.86% | viability [4] 102% | viability [5] 89.4% | inhibition [6] 2.11% | RAM network inhibition [7] 1.45%

O=C(Oc1ccccc1)c1cccc(N2C(=O)CCC2=O)c1
inactive: growth inhibition [1] -1.76% | growth inhibition [2] 0.85% | viability increase [3] -1.06% | viability [4] 105% | viability [5] 105% | inhibition [6] 1.27% | RAM network inhibition [7] 1.74%

CCC(C)NC(=O)CCS(=O)(=O)c1ccc2c(c1)n(C)c(=O)c(=O)n2C (stereo unspecified)
inactive: growth inhibition [1] -2.86% | growth inhibition [2] 4.93% | viability increase [3] -0.01% | viability [4] 103% | viability [5] 99.1% | inhibition [6] 3% | RAM network inhibition [7] 3.76%

CC1CCN(C(=O)C(Cc2ccccc2)NS(=O)(=O)c2ccc3c(c2)oc(=O)n3C)CC1 (stereo unspecified)
inactive: growth inhibition [1] -12.5% | growth inhibition [2] -17.6% | viability increase [3] -1.4% | viability [4] 104% | viability [5] 94.1% | inhibition [6] 1.85% | RAM network inhibition [7] 8.04%

CCC1CCCCN1C(=O)CSc1nc2c(cnn2-c2ccc(C)cc2)c(=O)[nH]1 (stereo unspecified)
inactive: growth inhibition [1] -3.04% | growth inhibition [2] -5.33% | viability increase [3] -3.73% | viability [4] 97.2% | viability [5] 87.1% | inhibition [6] 1.71% | RAM network inhibition [7] 6.97%

Cc1oc(-c2ccccc2F)nc1CS(=O)CC(=O)NCc1ccc2c(c1)OCO2 (stereo unspecified)
inactive: growth inhibition [1] -13.9% | growth inhibition [2] 2.87% | viability increase [3] -1.41% | viability [4] 94.2% | viability [5] 89.3% | inhibition [6] 2% | RAM network inhibition [7] 7.13%

COc1ccc(C2C3=C(Nc4ncnn42)c2ccccc2CCC3)cc1 (stereo unspecified)
inactive: growth inhibition [1] -12.5% | growth inhibition [2] -17.7% | viability increase [3] -1.45% | viability [4] 91.7% | viability [5] 89.1% | inhibition [6] 1.9% | RAM network inhibition [7] 3.32%

CC1=C(C(=O)OCC2CCCO2)C(c2ccncc2)C2=C(CCCC2=O)N1 (stereo unspecified)
inactive: growth inhibition [1] -16.7% | growth inhibition [2] -8.36% | viability increase [3] -1.77% | viability [4] 98.9% | viability [5] 98.1% | inhibition [6] 2.9% | RAM network inhibition [7] 1.82%

Cc1ccc(-n2nc3ccc(N)cc3n2)cc1
inactive: growth inhibition [1] -12.9% | growth inhibition [2] 5.77% | viability increase [3] -5.26% | viability [4] 80% | viability [5] 78.5% | inhibition [6] 2.38% | RAM network inhibition [7] 2.79%

NC(=O)CSc1nc2ccccc2n1-c1ccccc1
inactive: growth inhibition [1] -9.13% | growth inhibition [2] 1.74% | viability increase [3] -0.83% | viability [4] 99% | viability [5] 97.5% | inhibition [6] 0.02% | RAM network inhibition [7] 0.62%

CCOc1cc(CN2CCSCC2)ccc1O
inactive: growth inhibition [1] -8.12% | growth inhibition [2] -9.94% | viability increase [3] 0.51% | viability [4] 97% | viability [5] 101% | inhibition [6] 0.825% | RAM network inhibition [7] 4.67%

CC(=O)c1c(NC(=O)C(C)C)nc(C)nc1-c1ccccc1
inactive: growth inhibition [1] -6.5% | growth inhibition [2] -8.2% | viability increase [3] -0.66% | viability [4] 98.4% | viability [5] 100% | inhibition [6] 1.69% | RAM network inhibition [7] -0.83%

CCN(c1cccc(C)c1)c1ncnc2nc[nH]c12
inactive: growth inhibition [1] -4.6% | growth inhibition [2] 15.6% | viability increase [3] -3.73% | viability [4] 103% | viability [5] 95.9% | inhibition [6] 0.95% | RAM network inhibition [7] 0.64%

Cc1cccc(OCCSc2cc(C)nc(N)n2)c1
inactive: growth inhibition [1] -6.16% | growth inhibition [2] -8.02% | viability increase [3] -1.44% | viability [4] 89.1% | viability [5] 79.1% | inhibition [6] -0.215% | RAM network inhibition [7] -2.06%

CC(=O)c1cccc(NC(=O)c2c(F)c(F)c(F)c(F)c2F)c1
inactive: growth inhibition [1] -4.19% | growth inhibition [2] 6.79% | viability increase [3] -7.13% | viability [4] 95% | viability [5] 88.4% | inhibition [6] 1.01% | RAM network inhibition [7] -0.87%

CN1CCN(S(=O)(=O)c2cccc(S(=O)(=O)c3ccc(Cl)c(Cl)c3)c2)CC1
inactive: growth inhibition [1] -1.71% | growth inhibition [2] -7.33% | viability increase [3] -2.58% | viability [4] 91.1% | viability [5] 83.7% | inhibition [6] 0.59% | RAM network inhibition [7] 4.5%

Fc1ccc(Cc2nnc(-c3cccs3)o2)cc1
inactive: growth inhibition [1] -20.1% | growth inhibition [2] -0.63% | viability increase [3] 0.11% | viability [4] 104% | viability [5] 97.8% | inhibition [6] 1.93% | RAM network inhibition [7] 12.2%

CCCC12CN3CC(CCC)(CN(C1)C3C(O)C(O)C(O)CO)C2=O (stereo unspecified)
inactive: growth inhibition [1] 4.31% | growth inhibition [2] 7.78% | viability increase [3] 0.62% | viability [4] 99.7% | viability [5] 100% | inhibition [6] 1.27% | RAM network inhibition [7] 3.47%

CC(c1ccccc1F)n1cc(C(=O)NCc2ccncc2)nn1 (stereo unspecified)
inactive: growth inhibition [1] -19.2% | growth inhibition [2] -8.25% | viability increase [3] -0.75% | viability [4] 96.3% | viability [5] 94.9% | inhibition [6] 1.86% | RAM network inhibition [7] 4.53%

O=C(NCCCN1CCOCC1)C1CCC(=O)N1CCc1ccccc1 (stereo unspecified)
inactive: growth inhibition [1] -0.765% | growth inhibition [2] -7.29% | viability increase [3] -0.18% | viability [4] 103% | viability [5] 96.7% | inhibition [6] 3.66% | RAM network inhibition [7] 0.63%

CCCCNC(=O)CS(=O)Cc1nc(-c2cccc(Cl)c2)oc1C (stereo unspecified)
inactive: growth inhibition [1] -2.86% | growth inhibition [2] 11.4% | viability increase [3] -0.78% | viability [4] 92.2% | viability [5] 97.3% | inhibition [6] 0.705% | RAM network inhibition [7] 6.02%

Cc1ccc(C(=O)NCCCC(=O)O)o1
inactive: growth inhibition [1] -6.95% | growth inhibition [2] -1.79% | viability increase [3] -2.22% | viability [4] 97.4% | viability [5] 96.9% | inhibition [6] 0.1% | RAM network inhibition [7] 5.07%

O=C(CCNS(=O)(=O)c1cccc2nsnc12)NC1CCCc2ccccc21 (stereo unspecified)
inactive: growth inhibition [1] -9.18% | growth inhibition [2] -13.1% | viability increase [3] -4.33% | viability [4] 88.2% | viability [5] 90.3% | inhibition [6] 1.23% | RAM network inhibition [7] 0.26%

Cc1cc(C)n(CC(=O)n2c3ccccc3c3ccccc32)n1
inactive: growth inhibition [1] 5.86% | growth inhibition [2] -3.37% | viability increase [3] -3.82% | viability [4] 78.2% | viability [5] 91.7% | inhibition [6] 0.155% | RAM network inhibition [7] -1.18%

CCCCN(CC)CCNC(=O)c1cc2c(=O)n(C)c3ccccc3c2n1C
inactive: growth inhibition [1] 2.65% | growth inhibition [2] -6.07% | viability increase [3] -5.86% | viability [4] 49% | viability [5] 48.6% | inhibition [6] 0.8% | RAM network inhibition [7] 0.41%

Cc1cccn2c(=O)c3cc(C(=O)NC4CCS(=O)(=O)C4)sc3nc12 (stereo unspecified)
inactive: growth inhibition [1] -6% | growth inhibition [2] 1.39% | viability increase [3] -2.99% | viability [4] 101% | viability [5] 97.2% | inhibition [6] 2.06% | RAM network inhibition [7] 0.09%

N#Cc1nc(COc2ccccc2F)oc1NCc1ccc(F)cc1
inactive: growth inhibition [1] -5.23% | growth inhibition [2] 6.15% | viability increase [3] -4.08% | viability [4] 92.1% | viability [5] 90.7% | inhibition [6] 0.39% | RAM network inhibition [7] 8.3%

CCOCCn1c(CN2CCC(C)CC2)nc2c1c(=O)n(C)c(=O)n2C
inactive: growth inhibition [1] 7.15% | growth inhibition [2] -2.44% | viability increase [3] -1.22% | viability [4] 91.8% | viability [5] 91.5% | inhibition [6] 0.02% | RAM network inhibition [7] -0.56%

Cc1ccc2oc(=O)c3cc(C(=O)NCc4ccco4)sc3c2c1
inactive: growth inhibition [1] -8.27% | growth inhibition [2] -8.27% | viability increase [3] -2.9% | viability [4] 102% | viability [5] 96.6% | inhibition [6] 3.86% | RAM network inhibition [7] 2.71%

Cc1nc(C)c(C(=O)Nc2cccc(C)c2C)o1
inactive: growth inhibition [1] -5.6% | growth inhibition [2] -15.8% | viability increase [3] -3.05% | viability [4] 109% | viability [5] 90.1% | inhibition [6] 3.58% | RAM network inhibition [7] 1.53%

c1ccc(Cn2nnc3c(N4CCOCC4)ncnc32)cc1
inactive: growth inhibition [1] -15.8% | growth inhibition [2] -25.2% | viability increase [3] -1.15% | viability [4] 92.7% | viability [5] 89.5% | inhibition [6] 0.93% | RAM network inhibition [7] -0.79%

From PubChem BioAssay
